Data: ChEMBL document CHEMBL1154127, “Oxidative burst inhibitory and cytotoxic indoloquinazoline and furoquinoline alkaloids from Oricia suaveolens” (J Nat Prod, 2008)
The source made the active and inactive calls. The rule behind the calls is not given here.

What was measured:
A549 = assay: Cytotoxicity against human A549 cells by SRB assay; type: functional, cell-based
In short: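 A549 lung adenocarcinoma cells, freshly trypsinized, seeded at 1 × 10^4 cells per well. Compounds added from a DMSO-diluted stock. Cultured 3 days, then attached cells stained with sulforhodamine B and dye solubilized in DMSO. Absorbance read at 550 nm. IC50 is the concentration reducing cell growth by 50%. Cisplatin served as positive control.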

[1] = Immunomodulatory activity in whole blood assessed as inhibition of luminol-induced oxidative burst by chemiluminescence assay; type: functional, tissue-based
In short: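 Whole blood diluted 1:200 in HBSS with Ca2+ and Mg2+, preincubated 30 min with compounds at 3.1-50 µg/mL. Then serum-opsonized zymosan (20 mg/mL as added) and luminol ([…] as added) were added, and the final volume brought to 0.2 mL with HBSS++. HBSS++ alone served as control. Luminol-enhanced chemiluminescence measured, giving IC50.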

Neutrophil [2] = assay: Immunomodulatory activity in polymorphoneutrophils assessed as inhibition of luminol-induced oxidative burst by chemiluminescence assay; type: functional, cell-based
In short: (§1)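 Luminol-enhanced chemiluminescence on isolated neutrophils (1 × 10^7) in HBSS with Ca2+ and Mg2+. Cells preincubated 30 min with compounds at 3.1-50 µg/mL. Burst triggered with serum-opsonized zymosan (20 mg/mL as added), followed by luminol ([…] as added). Final volume adjusted to 0.2 mL with HBSS++, which also served as control. Read-out is IC50.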

Neutrophil [3] = assay: Immunomodulatory activity in polymorphoneutrophils assessed as inhibition of zymosan-activated oxidative burst by chemiluminescence assay; type: functional, cell-based; in short: as §1
Neutrophil [4] = assay: Immunomodulatory activity in polymorphoneutrophils assessed as inhibition of PMA-activated oxidative burst by chemiluminescence assay; type: functional, cell-based

IC50 [1]	IC50 (Neutrophil [2])	SMILES	IC50 (A549)	Activity (Neutrophil [3])	Activity (Neutrophil [4])
–	–	O=c1c2ccc(O)cc2nc2n1CCc1c-2[nH]c2ccccc12 [ORISUAVEOLINE A]	> 10 µM	–	–
74.9 µM	61.8 µM	COc1cc2nc3occc3c(OC)c2cc1OC [KOKUSAGININE]	–	Dose-dependent effect	inactive
54.3 µM	12.1 µM	CC(C)Cc1ccc(C(C)C(=O)O)cc1 (stereo unspecified) [IBUPROFEN]	–	–	–
54.4 µM	21.2 µM	COc1c2ccoc2nc2c(O)c3c(c(CC=C(C)C)c12)OCO3 [TECLEAVERDOORNINE]	–	Dose-dependent effect	inactive
48.8 µM	27.4 µM	COc1ccc2c(=O)n3c(nc2c1)-c1[nH]c2ccccc2c1CC3	> 10 µM	Dose-dependent effect	inactive
–	–	COc1c2c(cc3nc4occc4c(OC)c13)OCO2	7.9 µM	–	–
51.3 µM	35.5 µM	COc1ccc2c(OC)c3ccoc3nc2c1OC [SKIMMIANINE]	> 10 µM	Dose-dependent effect	inactive
26.1 µM	38.2 µM	CC1(C)O[C@H]2CC(=O)OC[C@]23[C@H]2CC[C@@]4(C)[C@H](c5ccoc5)OC(=O)[C@H]5O[C@]54[C@]2(C)C(=O)C[C@@H]13 [LIMONIN]	–	Dose-dependent effect	inactive
56.8 µM	14.5 µM	COc1c2cc3c(cc2nc2occc12)O[C@@H](C(C)(C)O)CO3 [QUINOSUAVEOLINE B]	–	Dose-dependent effect	inactive
–	–	COc1c2ccoc2nc2c(OC)c3c(cc12)OCO3 [FLINDERSIAMINE]	8.9 µM	–	–
–	–	COc1c2cc3c(cc2nc2occc12)OCO3 [MACULINE]	9.5 µM	–	–
31.8 µM	22.4 µM	COc1ccc2c(=O)n3c(nc2c1)-c1[nH]c2cc4c(cc2c1CC3)OCO4 [ORISUAVEOLINE B]	–	Dose-dependent effect	inactive
